Here are results for 21 compounds from ChEMBL document CHEMBL3352666, “Human Toll-like receptor 8-selective agonistic activities in 1-alkyl-1H-benzimidazol-2-amines” (J Med Chem, 2014).

What all share (format): cell-based
Experiment [1] deals with T1, Nucleotide-binding oligomerization domain-containing protein 1 (Homo sapiens) (UniProt Q9Y239).
T1 sequence (whole entry): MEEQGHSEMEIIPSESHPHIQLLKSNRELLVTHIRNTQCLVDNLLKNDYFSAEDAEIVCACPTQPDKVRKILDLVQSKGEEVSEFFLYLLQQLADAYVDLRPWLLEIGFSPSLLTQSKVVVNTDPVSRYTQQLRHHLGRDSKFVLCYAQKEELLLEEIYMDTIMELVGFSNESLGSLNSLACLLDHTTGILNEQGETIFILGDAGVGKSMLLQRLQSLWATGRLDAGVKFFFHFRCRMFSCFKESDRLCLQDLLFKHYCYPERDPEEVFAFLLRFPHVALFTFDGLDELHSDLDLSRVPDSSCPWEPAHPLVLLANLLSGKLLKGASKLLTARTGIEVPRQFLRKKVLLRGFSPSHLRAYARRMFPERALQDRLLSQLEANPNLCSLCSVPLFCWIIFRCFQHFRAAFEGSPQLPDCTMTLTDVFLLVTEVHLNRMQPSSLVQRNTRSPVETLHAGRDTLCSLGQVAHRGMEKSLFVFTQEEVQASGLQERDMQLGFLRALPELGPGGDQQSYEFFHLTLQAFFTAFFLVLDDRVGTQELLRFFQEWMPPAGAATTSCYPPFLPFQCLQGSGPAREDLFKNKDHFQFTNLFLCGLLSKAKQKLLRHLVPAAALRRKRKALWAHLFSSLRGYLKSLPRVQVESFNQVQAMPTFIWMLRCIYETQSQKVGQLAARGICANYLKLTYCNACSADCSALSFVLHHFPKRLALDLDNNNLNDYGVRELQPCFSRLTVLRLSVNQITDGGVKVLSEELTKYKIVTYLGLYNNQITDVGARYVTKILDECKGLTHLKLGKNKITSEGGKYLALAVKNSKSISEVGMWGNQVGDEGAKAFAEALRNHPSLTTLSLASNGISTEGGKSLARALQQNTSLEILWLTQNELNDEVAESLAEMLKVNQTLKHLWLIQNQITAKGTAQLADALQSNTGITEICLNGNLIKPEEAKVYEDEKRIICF
In words: Agonist activity at human NOD1 stably expressed in HEK293 cells co-expressing secreted alkaline phosphatase assessed as NF-kappaB induction by liquid handler-assisted reporter gene assay. The gist of the method:
(§1)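 HEK293 reporter cells stably co-transfected with the respective human TLR or NOD receptor plus NF-κB/AP-1-driven secreted alkaline phosphatase, kept in selection medium. About 10^5 cells/ml were incubated with graded concentrations of test compound in 384-well format. Supernatant sAP was read colorimetrically at 620 nm with an alkaline phosphatase-specific chromogen in detection medium.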
(In general: Reporter assays use an easily measured gene product as a stand-in for the process of interest.)

The target in experiment [2] is T2, Toll-like receptor 8 (Homo sapiens, UniProt Q9NR97).
T2 sequence (Q9NR97 whole entry): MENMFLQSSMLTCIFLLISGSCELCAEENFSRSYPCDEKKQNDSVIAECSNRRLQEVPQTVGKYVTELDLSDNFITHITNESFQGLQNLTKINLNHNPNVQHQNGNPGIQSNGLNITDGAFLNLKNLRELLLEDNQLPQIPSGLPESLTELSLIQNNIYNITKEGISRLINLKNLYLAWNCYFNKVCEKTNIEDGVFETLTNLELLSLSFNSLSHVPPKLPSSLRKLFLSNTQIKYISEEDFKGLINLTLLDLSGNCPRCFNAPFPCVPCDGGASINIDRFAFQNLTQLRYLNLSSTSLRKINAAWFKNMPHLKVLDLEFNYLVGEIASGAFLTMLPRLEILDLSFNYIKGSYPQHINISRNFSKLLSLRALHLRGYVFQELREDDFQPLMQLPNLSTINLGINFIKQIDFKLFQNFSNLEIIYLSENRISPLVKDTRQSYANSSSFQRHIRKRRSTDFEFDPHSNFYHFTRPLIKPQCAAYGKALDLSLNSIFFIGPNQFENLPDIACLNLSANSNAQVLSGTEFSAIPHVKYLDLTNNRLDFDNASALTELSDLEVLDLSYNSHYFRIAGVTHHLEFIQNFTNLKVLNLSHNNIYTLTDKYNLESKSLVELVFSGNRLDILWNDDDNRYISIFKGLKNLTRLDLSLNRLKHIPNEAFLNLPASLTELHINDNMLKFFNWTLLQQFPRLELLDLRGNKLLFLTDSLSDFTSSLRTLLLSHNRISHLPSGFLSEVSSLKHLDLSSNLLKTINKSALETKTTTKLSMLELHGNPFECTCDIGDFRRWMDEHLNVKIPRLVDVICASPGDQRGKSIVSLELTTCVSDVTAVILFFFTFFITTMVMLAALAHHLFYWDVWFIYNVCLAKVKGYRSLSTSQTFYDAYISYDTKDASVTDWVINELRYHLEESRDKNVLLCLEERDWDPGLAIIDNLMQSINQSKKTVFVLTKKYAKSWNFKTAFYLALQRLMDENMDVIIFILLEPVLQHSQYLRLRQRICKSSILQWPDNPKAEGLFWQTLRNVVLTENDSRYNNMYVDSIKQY
Description: Agonist activity at human TLR8 stably expressed in HEK293 cells co-expressing secreted alkaline phosphatase assessed as NF-kappaB induction by liquid handler-assisted reporter gene assay. A digest of the protocol:
as §1

The target in experiment [3] is Toll-like receptor 3 (Homo sapiens) (UniProt O15455). Description: Agonist activity at human TLR3 stably expressed in HEK293 cells co-expressing secreted alkaline phosphatase assessed as NF-kappaB induction by liquid handler-assisted reporter gene assay. A digest of the protocol:
as §1

Activity calls are given as the source filed them. No cut-off for these calls is given here.

Toll-like receptor 3 (Homo sapiens), sequence (O15455 whole entry): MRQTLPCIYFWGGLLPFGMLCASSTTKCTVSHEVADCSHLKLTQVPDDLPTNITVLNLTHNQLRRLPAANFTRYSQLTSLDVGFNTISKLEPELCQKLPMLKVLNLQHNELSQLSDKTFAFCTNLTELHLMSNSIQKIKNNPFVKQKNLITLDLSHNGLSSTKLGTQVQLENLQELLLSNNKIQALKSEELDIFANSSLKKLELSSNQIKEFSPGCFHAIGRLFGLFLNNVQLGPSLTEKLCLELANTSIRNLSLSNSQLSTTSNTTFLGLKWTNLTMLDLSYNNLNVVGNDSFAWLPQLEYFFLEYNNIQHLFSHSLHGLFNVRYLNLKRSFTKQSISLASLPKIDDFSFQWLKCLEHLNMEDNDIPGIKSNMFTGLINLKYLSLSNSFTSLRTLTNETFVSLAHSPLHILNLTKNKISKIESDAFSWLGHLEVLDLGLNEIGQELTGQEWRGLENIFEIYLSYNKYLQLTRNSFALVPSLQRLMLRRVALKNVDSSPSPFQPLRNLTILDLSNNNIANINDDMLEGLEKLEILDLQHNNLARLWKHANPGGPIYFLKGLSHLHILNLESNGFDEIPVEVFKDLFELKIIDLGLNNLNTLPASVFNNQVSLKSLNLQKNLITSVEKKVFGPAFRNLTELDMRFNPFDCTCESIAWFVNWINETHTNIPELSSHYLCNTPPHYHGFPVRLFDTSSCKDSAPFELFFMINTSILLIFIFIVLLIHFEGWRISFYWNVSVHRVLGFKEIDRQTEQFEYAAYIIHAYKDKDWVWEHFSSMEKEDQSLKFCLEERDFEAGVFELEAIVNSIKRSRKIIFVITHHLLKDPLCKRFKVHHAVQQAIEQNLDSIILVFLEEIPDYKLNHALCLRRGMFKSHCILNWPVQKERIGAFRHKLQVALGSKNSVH

On to `NCc1cccc(Cn2c(N)nc3ccccc32)c1`, for which the outcome in experiment [1] and in experiment [3] was inactive. Besides, in experiment [2], the EC50 entry is listed as “Not Active”.
With `CCCCCn1c(NC(C)=O)nc2ccccc21`, the outcome in experiment [1] and in experiment [3] was inactive. Also, the EC50 entry in experiment [2] is recorded as “Not Active”.
For the compound `CCCCCn1c(N)nc2cccnc21`, the outcome in experiment [1] and in experiment [3] was inactive. Moreover, the EC50 entry in experiment [2] was “Not Active”.
In the case of `CCCCCn1c(N)nc2cnccc21`, the outcome in experiment [1] and in experiment [3] was inactive. Besides, the EC50 entry in experiment [2] is on record as “Not Active”.
Consider `CCCCCn1c(N)nc2cc3ccccc3cc21`, for which the result in experiment [1] and in experiment [3] was inactive. Moreover, the EC50 entry in experiment [2] was “Not Active”.
Regarding `CCCCC1C(N)=Nc2ccccc21.Cl` (configuration not stated), the outcome in experiment [1] and in experiment [3] was inactive. Moreover, the EC50 result in experiment [2] is recorded as “ND(Unstable)”.
On to `CCCCCn1c(N)nc2c(C(F)(F)F)cccc21`, for which the outcome in experiment [1] and in experiment [3] was inactive. The EC50 entry in experiment [2] is “Not Active”.
On to `CCCCCn1c(N)nc2ncccc21`, for which the outcome in experiment [1] and in experiment [3] was inactive. Also, the EC50 result in experiment [2] was “Not Active”.
Turning to `CCCCOC(=O)n1c(N)nc2ccccc21`, the outcome in experiment [1] and in experiment [3] was inactive. The EC50 entry in experiment [2] is “Not Active”.
Turning to `CCCCCn1c(N)nc2ccc3ccccc3c21`, the result in experiment [1] and in experiment [3] was inactive. Besides, the EC50 entry in experiment [2] is recorded as “Not Active”.
Take `Nc1nc2ccccc2n1Cc1ccccc1`: the result in experiment [1] and in experiment [3] was inactive. In experiment [2], the EC50 result is on record as “Not Active”.
On to `CCCCCn1c(N)nc2c(OCc3ccccc3)cccc21`, for which the outcome in experiment [1] and in experiment [3] was inactive. For the same compound, the EC50 result in experiment [2] is reported as “Not Active”.
As for `CCCCCn1c(N)nc2c(Br)cccc21`, the result in experiment [1] and in experiment [3] was inactive. The EC50 entry in experiment [2] is on record as “Not Active”.
For the compound `CCCCC1(O)C(N)=Nc2ccccc21` (configuration not stated), the result in experiment [1] and in experiment [3] was inactive. Further, the EC50 result in experiment [2] is “Not Active”.
With `CCCCCn1c(N)nc2c([N+](=O)[O-])cccc21`, the outcome in experiment [1] and in experiment [3] was inactive. The EC50 entry in experiment [2] was “Not Active”.
For the compound `CCCCCn1c(N)nc2c(F)cccc21`, the result in experiment [1] and in experiment [3] was inactive. Also, the EC50 entry in experiment [2] was “Not Active”.
In the case of `CCCCCn1c(N)nc2c(Cc3ccccc3)cccc21`, the outcome in experiment [1] and in experiment [3] was inactive. The EC50 entry in experiment [2] is listed as “Not Active”.
As for `CCCCCn1c(N)nc2c(Cl)cccc21`, the outcome in experiment [1] and in experiment [3] was inactive. Also, the EC50 result in experiment [2] is “Not Active”.
`CCCCCn1c(N)nc2c(C)cccc21`: the outcome in experiment [1] and in experiment [3] was inactive.
With `CCCCCn1c(N)nc2c(-c3ccccc3)cccc21`, the outcome in experiment [1] and in experiment [3] was inactive. The EC50 entry in experiment [2] is reported as “Not Active”.
Turning to `CCCCCn1c(N)nc2ccncc21`, the outcome in experiment [1] and in experiment [3] was inactive. Moreover, in experiment [2], the EC50 result was “Not Active”.
